Published values gathered from unrelated publications.
Lines come from different studies, so protocols differ.
Cell line: HCT-116
Effect on: cell growth or viability

COc1cc2c(OC)nc3c4cc5c(cc4cc(OCCCN4CCC(N6CCCCC6)CC4)c3c2cc1OC)OCO5
GI50 (MTT; 72 h): 5700 nM

COc1ccc(NCC(=O)Nc2c(C#N)sc(Nc3ccccc3)c2C(=O)Nc2ccc(OC)cc2)cc1
viability (SRB; 10 nM, 48 h): 82.6%

COc1ccc(C(=O)/C=C/c2cc3c(cc2Br)OCO3)cc1S(N)(=O)=O
inhibition (SRB; 10 µM): 198%

Cc1c(OCC(F)(F)F)ccnc1COc1ccc(NC(=O)Nc2cccc(C(F)(F)F)c2)cc1
IC50 (MTT; 72 h): 5430 nM

COc1cc(/C=N/n2c(C)nc3ccc(C)cc3c2=O)cc([N+](=O)[O-])c1O
viability (LDH; 200 µg/mL, 24 h): 90%

COc1ccc(NC(=O)c2c(Nc3ccccc3)sc(C#N)c2NC(=O)CNc2ccc(Cl)cc2)cc1
viability (SRB; 0.1 µM, 48 h): 72%

COc1ccccc1/C=C/C(=O)c1ccc(OC)c(S(N)(=O)=O)c1
inhibition (SRB; 10 µM): 95%

CCN(CC)CCCOc1cc2cc3c(cc2c2nc(OC)c4cc(OC)c(OC)cc4c12)OCO3
GI50 (MTT; 72 h): 13000 nM

COc1ccc(C(=O)/C=C/c2cccc3ccccc23)cc1S(N)(=O)=O
GI50 (SRB; 48 h): 1300 nM

COc1cc2c(OC)nc3c4cc5c(cc4cc(OCCCN4CC=CC4)c3c2cc1OC)OCO5
GI50 (MTT; 72 h): 1300 nM

COc1ccc(C(=O)/C=C/c2cccc(Br)c2)cc1S(N)(=O)=O
inhibition (SRB; 10 µM): 199%

CCN(CC)CCOc1cc2cc3c(cc2c2nc(OC)c4cc(OC)c(OC)cc4c12)OCO3
GI50 (MTT; 72 h): ≥ 100000 nM

COc1ccc(C(=O)/C=C/c2ccc(Cl)c(Cl)c2)cc1S(N)(=O)=O
inhibition (SRB; 10 µM): 196%

COc1cc(NCC(=O)Nn2c(C)nc3ccc(Cl)cc3c2=O)cc(OC)c1OC
viability (LDH; 200 µg/mL, 24 h): 54.5%

COc1ccc(NC(=O)c2c(Nc3ccccc3)sc(C(=O)NN=Cc3cc(OC)c(OC)c(OC)c3)c2NC(C)=O)cc1
viability (SRB; 100 µM, 48 h): 43.2%

Cc1nc2ccc(Cl)cc2c(=O)n1NC(=O)CCl
viability (LDH; 200 µg/mL, 24 h): 89%

COc1ccc(NC(=O)c2c(Nc3ccccc3)sc(C(=O)NN=Cc3ccc(OC)c(O)c3)c2NC(C)=O)cc1
viability (SRB; 10 nM, 48 h): 83.7%

COc1ccc(C(=O)/C=C/c2ccccc2Br)cc1S(N)(=O)=O
inhibition (SRB; 10 µM): 197%

COc1cccc(Oc2ccccc2NC(=O)CNC(=O)c2cccc3ccccc23)c1
GI50 (SRB; 48 h): 95.5 nM

COc1ccc(NC(=O)c2c(Nc3ccccc3)sc(C#N)c2NC(=O)CNc2ccc(OC)c(OC)c2)cc1
viability (SRB; 0.1 µM, 48 h): 76%

COc1ccc(C(=O)/C=C/c2ccc3ccccc3c2)cc1S(N)(=O)=O
inhibition (SRB; 10 µM): 198%

COc1ccc(NC(=O)c2c(Nc3ccccc3)sc(C#N)c2NC(=O)CNc2ccc([N+](=O)[O-])cc2)cc1
viability (SRB; 0.1 µM, 48 h): 83.9%

COc1ccc(C(=O)/C=C/c2cccc(Cl)c2Cl)cc1S(N)(=O)=O
GI50 (SRB; 48 h): 1300 nM

COc1ccc(NC(=O)c2c(Nc3ccccc3)sc(C(=O)NN=Cc3ccc(Cl)cc3)c2NC(C)=O)cc1
viability (SRB; 10 nM, 48 h): 95.1%

S=C([S][Au-][P+](CCCCCC[P+]([Au-][S]C(=S)n1cccn1)(c1ccccc1)c1ccccc1)(c1ccccc1)c1ccccc1)n1cccn1
GI50: 420 nM

COc1ccc(C=NNC(=O)c2sc(Nc3ccccc3)c(C(=O)Nc3ccc(OC)cc3)c2NC(C)=O)cc1
viability (SRB; 10 µM, 48 h): 46.8%

COc1cc(CNC(=O)C[C@H](C)CCC=C(C)C)ccc1OCc1cn(-c2ccc(Cl)cc2)nn1
inhibition (SRB; 10 µM): 41%
